High-throughput results deposited in PubChem by several laboratories.
Only some compounds are listed: those with a hit (about 2.9% of all), similar ones and a draw of the others.
SENP7 inh: SENP7 protease inhibitors, primary screen, biochemical, luminescence, uHTS | Sentrin-specific protease 7 (Homo sapiens), Q9BQF6 | recombinant SENP7, Z-RLRGG-aminoluciferin luminescence, 40 min | inhibition, % at 5 µM | 330,000 compounds, 1.5% hits | AID 434973, 2010;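 active = inhibition above about 50% at the single test dose, limit read from the data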
SENP8 block-1: SENP8 protease inhibitors, primary screen, biochemical, luminescence. Sentrin-specific protease 8 (Homo sapiens), Q96LD8. purified SENP8, Z-RLRGG-aminoluciferin cleavage. inhibition, % at 10 µM. 330,000 compounds, 1.2% hits. AID 2540, 2010; in the data active = inhibition above about 50%
SENP8 block-2: human SENP8 protease inhibitors, primary screen, biochemical, fluorescence, Nedd8 protein substrate, uHTS | 360,000 compounds, 0.64% hits | recombinant SENP8 | Sentrin-specific protease 8 (Homo sapiens), Q96LD8 | inhibition, % at 20 µM | AID 602440, 2012; in the data active = inhibition mostly above about 40%, no sharp cut-off; inactive = mostly below about 27%
SENP1 inh: human SENP1 catalytic domain inhibitors, primary screen, biochemical, FRET, uHTS. Sentrin-specific protease 1 (Homo sapiens), Q9P0U3. recombinant SENP1 catalytic domain, CyPet-SUMO1-YPet FRET cleavage. inhibition, % at 10 µM. 360,000 compounds, 0.21% hits;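 active = inhibition at least 30% at 10 µM, raw YFP signal under a set limit, fluorescence ratio 0.5 to 1.5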
Target sequence (Q9P0U3 419-644 limits assumed): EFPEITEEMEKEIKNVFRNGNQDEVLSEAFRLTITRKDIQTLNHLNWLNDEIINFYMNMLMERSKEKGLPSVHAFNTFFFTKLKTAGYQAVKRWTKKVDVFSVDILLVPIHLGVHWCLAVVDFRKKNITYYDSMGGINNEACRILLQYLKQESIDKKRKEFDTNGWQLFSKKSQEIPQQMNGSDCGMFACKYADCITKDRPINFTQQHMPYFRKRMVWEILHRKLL
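Compound: 10 µM single point, 0.5% DMSO; Test system: hSENP1 catalytic domain, recombinant; Timing: 50 min reaction at room temperature; Technique: FRET, CFP and YFP emission; Control set: no-enzyme wells low, DMSO-plus-enzyme wells high control.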
SENP6 block: SENP6 protease inhibitors, primary screen, biochemical, luminescence, uHTS; Sentrin-specific protease 6 (Homo sapiens), Q9GZR1; Recombinant SENP6 catalytic domain, aminoluciferin luminescence; inhibition, % at 10 µM; 330,000 compounds, 1.8% hits; AID 2599, 2010;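 active = inhibition above about 50% at the single tested dose, limit read from the data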
Target sequence (Q9GZR1 628-1112 limits assumed): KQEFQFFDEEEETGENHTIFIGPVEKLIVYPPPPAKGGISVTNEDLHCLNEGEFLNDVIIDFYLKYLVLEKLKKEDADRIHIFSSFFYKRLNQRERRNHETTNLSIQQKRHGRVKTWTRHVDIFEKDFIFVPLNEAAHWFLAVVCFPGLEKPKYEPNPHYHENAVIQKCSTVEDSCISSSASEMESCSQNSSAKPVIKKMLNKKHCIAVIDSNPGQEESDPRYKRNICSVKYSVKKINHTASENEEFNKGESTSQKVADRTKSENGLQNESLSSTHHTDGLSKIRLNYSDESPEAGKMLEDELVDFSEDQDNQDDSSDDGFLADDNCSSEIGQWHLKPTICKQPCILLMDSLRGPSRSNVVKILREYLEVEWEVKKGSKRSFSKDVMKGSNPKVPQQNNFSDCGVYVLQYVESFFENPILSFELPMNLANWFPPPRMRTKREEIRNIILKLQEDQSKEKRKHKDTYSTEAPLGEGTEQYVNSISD
HSP90 inh: HSP90 inhibitors, primary screen, cell lysate, luminescence | Heat shock protein HSP 90 (rabbit reticulocyte lysate; luciferase refolding) | Rabbit reticulocyte lysate, luciferase refolding luminescence, 3 h | 290,000 compounds, 0.91% hits | inhibition, % at 5.6 µM | AID 1789, 2009;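 active = inhibition above the screen-wide mean plus 3 SD, computed separately per campaign, cut at about 16% in these data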;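 note: inhibitors lower the luminescence because luciferase stays unfolded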
SENP8 conf: SENP8 protease inhibitors, retest, confirmation, biochemical, luminescence, single concentration; Recombinant SENP8, Z-RLRGG-aminoluciferin luminescence, 60 min; shares compounds with SENP7 inh; 6,200 compounds, 40% hits; AID 488912, 2010; inhibition, % at 12.5 µM;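 active = mean inhibition across replicates above about 50%, limit read from the data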
SENP6 conf: SENP6 protease inhibitors, confirmation, biochemical, luminescence, single concentration | 6,200 compounds, 58% hits | AID 488915, 2010 | shares compounds with SENP7 inh | inhibition, % at 12.5 µM | recombinant SENP6, Z-RLRGG-aminoluciferin luminescence
SENP7 conf: SENP7 protease inhibitors, retest, confirmation, biochemical, luminescence, single concentration. shares compounds with SENP7 inh. inhibition, % at 12.5 µM. recombinant SENP7, Z-RLRGG-aminoluciferin luminescence, 40 min. 6,200 compounds, 69% hits. AID 488917, 2010
Casp3 select: caspase-3 protease inhibitors, confirmation, selectivity assay for SENP inhibitor project, biochemical, single concentration | shares compounds with SENP7 inh | inhibition, % at 12.5 µM | purified caspase-3, Z-DEVD-aminoluciferin luminescence, 60 min | 6,200 compounds, 60% hits;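 active = mean inhibition above about 50%, limit read from the data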
SENP luc ctr: luminescence interference (SENP counter-screen); AID 488919; shares compounds with SENP7 inh; 6,200 compounds, 39% hits; inhibition, % at 12.5 µM; Pre-incubated SENP8/Z-RLRGG-aminoluciferin, luciferase luminescence interference;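 active = mean inhibition above about 50% when retested at one dose, limit read from the data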
Of the large screens only hits and unclear results are named; the others gave an inactive call (follow-up assays come after a bar, where shown).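 Rule for the calls, unless noted: active = mean inhibition above about 50% in the one-dose retest (limit read from the data); inactive = the rest.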

Cc1cc(C)c(C(=O)C(C)OC(=O)c2ccccn2)cc1C (stereo not drawn)	none
COc1ccc(C=NNC(=O)c2cc(C)oc2C)cc1O	SENP7 inh 86, SENP8 block-1 80, SENP6 block 79 (no result: HSP90 inh) | SENP8 conf 88 | SENP6 conf 85 | SENP7 conf 96 | Casp3 select 94 | SENP luc ctr 83
O=C(CCC(=O)OCCCC(F)(F)C(F)(F)F)Nc1ccccc1	SENP7 inh 99 | SENP8 conf inactive | SENP6 conf inactive | SENP7 conf inactive | Casp3 select inactive | SENP luc ctr inactive
CC(C)Cc1cc(C(=O)Nc2ccc3c(c2)OCO3)no1	SENP7 inh 53, SENP6 block 66 | SENP8 conf inactive | SENP6 conf inactive | SENP7 conf 80 | Casp3 select 60 | SENP luc ctr inactive
Cc1ccccc1-c1cc(-c2ccccc2O)on1	SENP7 inh 96.6, SENP8 block-1 81.4, SENP6 block 91.0 | SENP8 conf 94.9 | SENP6 conf 96.1 | SENP7 conf 99.8 | Casp3 select 83.7 | SENP luc ctr 92.9
COc1ccc(OC)c(S(=O)(=O)NCC(c2ccc3c(c2)OCO3)N2CCOCC2)c1 (stereo not drawn)	none (no result: HSP90 inh)
CCOC(=O)c1ccc(NCc2nc3ccccc3n2C)cc1	SENP7 inh 79, SENP8 block-1 61 | SENP8 conf 82 | SENP6 conf 83 | SENP7 conf 96 | Casp3 select 86 | SENP luc ctr 83
CC1(c2ccc3c(c2)OCCO3)NC(=O)N(CC(=O)Nc2ccccc2SCC#N)C1=O (stereo not drawn)	none (no result: HSP90 inh)
CC(=O)Nc1cccc(NC(=O)c2cccc3cccnc23)c1	none
COc1cccc(NC(=O)/C=C/c2ccco2)c1	SENP7 inh 91.6, SENP8 block-1 84.4, SENP6 block 58.5 | SENP8 conf inactive | SENP6 conf 87.5 | SENP7 conf 99.5 | Casp3 select 93.2 | SENP luc ctr 87.7
O=C(Nc1cccnc1)c1cc(-c2ccc(Cl)c(Cl)c2)on1	SENP7 inh 76, SENP6 block 55 | SENP8 conf inactive | SENP6 conf inactive | SENP7 conf inactive | Casp3 select inactive | SENP luc ctr inactive
CCC1(C)N=C(c2ccc3c(c2)OCO3)CC(c2ccccc2O)N1 (stereo not drawn)	SENP8 block-1 78, SENP6 block 91 | SENP8 conf 82 | SENP6 conf inactive | SENP7 conf inactive | Casp3 select inactive | SENP luc ctr 63
O=C(Nc1ccc2c(c1)OCO2)c1c(F)cccc1F	none
Clc1ccccc1N/N=C/c1ccc2c(c1)OCO2	SENP7 inh 74, SENP8 block-1 89, SENP6 block 96 | SENP8 conf 98 | SENP6 conf 99 | SENP7 conf 102 | Casp3 select 91 | SENP luc ctr 89
O=C(CSc1ccc(S(=O)(=O)N2CCOCC2)cn1)Nc1ccc(F)c(F)c1	none (no result: HSP90 inh)
Cc1cccc(/N=C/c2c(O)[nH]c3ccccc23)n1	SENP8 block-1 75, SENP6 block 88 | SENP8 conf inactive | SENP6 conf 73 | SENP7 conf 94 | Casp3 select 72 | SENP luc ctr inactive
COc1cc(NC(=O)COC(=O)Cc2ccsc2)cc(OC)c1	none (no result: HSP90 inh)
O=C(Nc1nc(-c2ccccn2)cs1)c1cc2ccccc2o1	none
O=C(CNC(=O)c1ccc(Br)o1)Nc1ccc(F)c(S(=O)(=O)N2CCOCC2)c1	none (no result: HSP90 inh)
CCOC(=O)N1CCN(S(=O)(=O)N2CCCC(C(=O)NCCc3ccc(OCC)c(OCC)c3)C2)CC1 (stereo not drawn)	none
CCC(C)n1c(NC(=O)c2ccccc2)c(C#N)c2nc3ccccc3nc21 (stereo not drawn)	SENP8 block-1 65.9, SENP6 block 90.0 | SENP8 conf inactive | SENP6 conf 69.0 | SENP7 conf inactive | Casp3 select inactive | SENP luc ctr inactive
Cc1ccc(O)c(N/C=C/C(=O)c2ccc(F)cc2)c1	SENP7 inh 68, SENP8 block-1 80, SENP6 block 82 | SENP8 conf 61 | SENP6 conf 80 | SENP7 conf 95 | Casp3 select 67 | SENP luc ctr inactive
COc1ccc(S(=O)(=O)N(C)C[C@@H]2Oc3c(NS(C)(=O)=O)cccc3C(=O)N([C@@H](C)CO)C[C@H]2C)cc1	none (no result: HSP90 inh)
COc1ccc(S(=O)(=O)NCCC(C)C)cc1OC	SENP7 inh 88.4 | SENP8 conf inactive | SENP6 conf inactive | SENP7 conf inactive | Casp3 select inactive | SENP luc ctr inactive
CCOC(=O)c1cnn(-c2ncnc3c2oc2ccccc23)c1N	SENP7 inh 73 (no result: HSP90 inh) | SENP8 conf inactive | SENP6 conf inactive | SENP7 conf inactive | Casp3 select inactive | SENP luc ctr inactive
COCCC(=O)N1CCCC(C(=O)c2ccc(C(F)(F)F)cc2)C1 (stereo not drawn)	none
CCN(C[C@H]1N[C@@](Cc2ccccc2)(C(=O)OC)[C@H]2C(=O)N(C)C(=O)[C@@H]12)C(=O)COC	none (no result: HSP90 inh)
CCc1nnc(NC(=O)c2cc(-c3ccccc3)nn2-c2ccccc2)s1	SENP7 inh 99.3 | SENP8 conf inactive | SENP6 conf inactive | SENP7 conf inactive | Casp3 select inactive | SENP luc ctr inactive
